From PubChem
Hits are enriched below; roughly 1.3% of the tested compounds scored in any of these assays.
TPT1 inh: Candida albicans TPT1 enzyme inhibitors, primary screen, biochemical, fluorescence polarization; inhibition, % at 5 µM; tRNA 2'-phosphotransferase TPT1 (Candida albicans SC5314); recombinant caTPT1, FP RNA substrate dephosphorylation; actives 0.81% (n = 300,000);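 active means inhibition above the mean of all tested compounds plus 3 SD, set per screening campaign, cut at about 24% in these data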;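 further: plate controls were DMSO alone for no effect and ferristatin control at 100 nM for full effect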
Rpn11 block: Rpn11 (PSMD14) deubiquitinase inhibitors, primary screen, biochemical, fluorescence polarization, uHTS. 26S proteasome non-ATPase regulatory subunit 14 (Homo sapiens), O00487. human 26S proteasome, Ub4-pepOG fluorescence polarization; 20S core pre-blocked with epoxomicin. inhibition, % at 20 µM. actives 0.59% (n = 360,000). AID 588493, 2011;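 active means inhibition at 20 µM, scaled to each plate's controls, above about 33%, limit read from the data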
Target sequence (O00487 whole entry, looked up): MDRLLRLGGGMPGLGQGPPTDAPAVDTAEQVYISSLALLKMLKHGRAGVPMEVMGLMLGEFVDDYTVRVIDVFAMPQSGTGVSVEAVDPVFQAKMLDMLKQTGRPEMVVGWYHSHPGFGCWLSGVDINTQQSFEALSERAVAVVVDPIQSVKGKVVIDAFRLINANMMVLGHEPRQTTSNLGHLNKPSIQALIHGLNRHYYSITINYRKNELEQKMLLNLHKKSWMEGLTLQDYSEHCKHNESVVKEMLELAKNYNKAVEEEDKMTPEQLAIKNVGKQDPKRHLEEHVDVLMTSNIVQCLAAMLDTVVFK
XiGFP reactiv: activators of inactive X chromosome reactivation, primary screen, imaging, XiGFP fibroblasts, GFP high-content imaging, set 2; XiGFP mouse fibroblasts, % GFP-positive cells imaging, 3 d; cells co-treated with 5-aza-dC sensitizer; scaled so ellipticine positive control = 100%; activation, % at 7.58 µM; actives 0.055% (n = 360,000); AID 743238, 2013;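 active means mean normalized replicate activation at least 10% and every replicate at or above 10%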;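 further: 0% = median of on-plate neutral control wells and 100% = ellipticine 6 µM median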
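Material: XiGFP fibroblasts, SV40-immortalized; Buffer or medium: DMEM containing 5-aza-dC; Compound dosing: single point; Times: 3 days compound exposure.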
aDG glyco act: activators of alpha-DG glycosylation, primary screen, uHTS, Pro5-aDG cells, AlphaScreen; actives 0.22% (n = 360,000); alpha-DG glycosylation AlphaScreen (IIH6); 0% Pro5, 100% B10-LARGE cell signal; activation, % at 10 µM; AID 624168, 2012;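 active means activation of at least 8% versus controls, or a plate z-score of at least 8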;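 further: Pro5 are CHO cells carrying HIG-tagged alpha-DG that lacks glycosylation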
CSN inh: inhibitors of CSN-mediated cullin deneddylation, primary screen, biochemical, fluorescence polarization, uHTS; COP9 signalosome complex subunit 5 (Homo sapiens), Q92905; Purified CSN, SCF-Nedd8-OG deneddylation; inhibition, % at 12.5 µM; actives 0.38% (n = 360,000);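 active means pattern-corrected inhibition above about 35%, with an unprinted fluorescence ratio check between 0.5 and 1.5, limit read from the data, passing the limit was not always enough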;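 further: 0% = enzyme with substrate and 100% = substrate without enzyme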
Target sequence (Q92905 whole entry, looked up, one chain of several): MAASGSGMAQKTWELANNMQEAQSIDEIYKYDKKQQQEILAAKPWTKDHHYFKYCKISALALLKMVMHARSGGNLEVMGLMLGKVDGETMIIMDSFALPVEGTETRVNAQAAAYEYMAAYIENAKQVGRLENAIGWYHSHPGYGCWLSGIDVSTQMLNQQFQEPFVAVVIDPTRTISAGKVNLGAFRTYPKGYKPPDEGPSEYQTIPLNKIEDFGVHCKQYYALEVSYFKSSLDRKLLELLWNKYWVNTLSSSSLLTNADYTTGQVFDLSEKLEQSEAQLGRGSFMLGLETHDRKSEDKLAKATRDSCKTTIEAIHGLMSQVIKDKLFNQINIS
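Assay system: purified human Csn5 enzyme expressed in HEK293T cells; measure: % inhibition; also added: SCFSkp2-Nedd8OG substrate at 10 nM final; technique: fluorescence polarization; times: reaction 90 min, room temperature; medium: Tris buffer pH 7.5, NaCl, DTT, Tween-20, trehalose, ovalbumin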
HNF4A DNA FP: change in binding of human HNF4A to DNA, primary screen, biochemical, fluorescence polarization, FITC-DNA. 1 h. AID 1224865, 2016. activity change, % at 10 µM. Hepatocyte nuclear factor 4-alpha (Homo sapiens), P41235. actives 0.3% (n = 360,000); in the data active means activity change above about 30%, passing the limit was not always enough
caTPT1 confirm: Candida albicans TPT1 inhibitors, confirmation, biochemical, fluorescence polarization, triplicate | shares compounds with TPT1 inh | recombinant caTPT1, RNase T1 coupled | inhibition, % at 5 µM | actives 74% (n = 2,400) | AID 2149, 2009;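 active means inhibition above the primary screen limit, the mean inhibition of all tested compounds plus 3 SD, cut at about 25% in these data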
RNase T1 counter: RNase T1 inhibitors, counter-screen for TPT1 inhibitor project, biochemical, fluorescence polarization | actives 83% (n = 2,400) | inhibition, % at 5 µM | RNase T1 cleavage, 1536-well | shares compounds with TPT1 inh;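 active means inhibition above the solvent-only control well mean plus 3 SD, limit set per screening run, cut at about 23% in these data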;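 further: plate controls were DMSO wells with enzyme for no effect and wells without RNase T1 for full effect; inhibitors block cleavage so intact labeled substrate keeps polarization high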
An asterisk follows results filed as active; . = no result shown.

SMILES	TPT1 inh	Rpn11 block	XiGFP reactiv	aDG glyco act	CSN inh	HNF4A DNA FP	caTPT1 confirm	RNase T1 counter
C#CCOCCOCCOCCNc1nc(N2CCN(C(=O)CCCCCCCCCCNC(=O)Cn3cc(C[C@@H](C)O)nn3)CC2)nc(N2CCN(C(=O)CCCCCCCCCCNC(=O)[C@H](CCCCN)n3cc(CCCC(=O)O)nn3)CC2)n1	3.7	-1.5	0.0	-0.2	5.2	3.5	.	.
O=C(O)c1ccc(N=Nc2c(O)[nH]c3cc(Cl)ccc23)cc1	29.2*	43.7*	-0.1	1.0	8.8	20.4	54.2*	67.2*
Cc1ccc(/C=C2/Sc3ccc(C(=O)N4CCN(c5ccccn5)CC4)cc3NC2=O)cc1	28.2*	39.3	0.5	-0.2	13.7	17.2	49.3*	61.1*
CCCCCCNC(=O)C(C#N)c1nc2ccccc2nc1N1CCCC1 (stereo unspecified)	63.0*	19.1	.	0.1	40.3*	37.1	28.3*	32.9*
NC(=O)C1CCN(C(=O)c2ccc3c(c2)S(=O)(=O)c2ccccc2C3=O)CC1	-4.0	-0.1	0.5	-0.2	3.0	-3.0	.	.
COC(=O)c1ccc(N)c(N=CC2=C(O)CC(C)(C)CC2=O)c1	30.8*	.	0.1	-0.2	26.3	21.8	8.9	13.3
CCC(=O)N1[C@@H]2CN(C(=O)c3ccccc3F)c3ccccc3[C@@H]2[C@@H]1CO	.	.	0.0	.	.	.	.	.
CC(C)(C)NC(=S)N/N=C\c1ccc(-c2ccc([N+](=O)[O-])cc2)o1	91.8*	.	66.4*	0.2	0.1	64.4*	98.0*	102.6*
CN(C)c1ccc(/C=C/c2nc3ccccc3c(=O)n2-c2ccc(C(=O)O)cc2)cc1	143.8*	.	0.0	0.1	-75.9	151.3	159.0*	143.4*
CCOC(=O)c1c(NC(=S)Nc2ccccc2)sc2c1CCN(CCc1ccccc1)C2	119.7*	.	.	.	.	.	114.5*	112.8*
O=C1S/C(=C/c2ccc(N3CCOCC3)o2)C(=O)N1Cc1c(F)cccc1Cl	139.0*	.	.	0.1	-72.0	148.9	177.1*	161.8*
Cc1ccc(S(=O)(=O)Nc2cccc3c2O[C@@H](CN(C)C(=O)Nc2ccc(F)cc2)[C@@H](C)CN([C@H](C)CO)C3=O)cc1	.	.	0.1	.	.	.	.	.
CCOC(=O)c1cc(-c2ccco2)nn1-c1ccc(C)cc1	8.5	24.9	0.0	0.2	1.4	5.0	.	.
CO[C@H]1CN(C)C(=O)c2ccc(NS(C)(=O)=O)cc2OC[C@@H](C)N(C(=O)CC2CC2)C[C@@H]1C	.	.	0.0	.	.	.	.	.
COc1ccc(NC2=Nc3cccc4cccc2c34)cc1OC	33.1*	26.5	.	0.6	8.7	10.4	31.2*	39.5*
COc1ccc(CC(=O)NNC2=Nc3cccc4cccc2c34)cc1OC	-3.0	5.1	0.1	0.0	3.0	1.1	.	.
C[C@H](CO)N1C[C@H](C)[C@H](CN(C)Cc2ccc3c(c2)OCO3)Oc2ccc(NC(=O)Nc3ccc(F)cc3)cc2C1=O	.	.	-1.1	.	.	.	.	.
CCC(=O)Nc1ccc2c(c1)C(=O)N(C)C[C@@H](OC)[C@@H](C)CN(C(=O)C1CCC1)[C@@H](C)CO2	.	.	0.1	.	.	.	.	.
O=[N+]([O-])c1ccc(Cl)c(C[n+]2cccc3ccccc32)c1	58.9*	38.0	0.1	0.0	5.9	3.5	11.5	19.0
COc1cccc(S(=O)(=O)N[C@H]2CC[C@H](CCn3cc(-c4ccccc4OC)nn3)O[C@@H]2CO)c1	.	.	0.0	.	.	.	.	.
COc1ccc2c(n1)Sc1nc3ccccc3nc1N2	41.5*	.	68.3*	0.1	30.9	32.1	55.9*	64.1*
CCCN(C)C[C@H]1OCCCC[C@@H](C)Oc2ccc(NS(=O)(=O)c3cn(C)cn3)cc2C(=O)N([C@@H](C)CO)C[C@H]1C	.	.	0.2	.	.	.	.	.
CO[C@H]1CN(C)C(=O)c2ccc(NC(=O)NC(C)C)cc2OC[C@@H](C)N(C(=O)NC(C)C)C[C@H]1C	.	.	0.1	.	.	.	.	.
CCOc1cccc(/C=N/NS(=O)(=O)c2ccc(C)c([N+](=O)[O-])c2)c1O	94.3*	1.5	0.1	-0.2	0.4	-7.3	1.4	6.0
CCOC(=O)c1c(N)sc2c1CCN(CCc1ccccc1)C2	27.9*	.	0.4	-0.1	20.4	22.5	15.8	23.9*
SMILES	TPT1 inh	Rpn11 block	XiGFP reactiv	aDG glyco act	CSN inh	HNF4A DNA FP	caTPT1 confirm	RNase T1 counter
N#C/C(=C\c1cccnc1)c1nc2c(s1)CCCC2	-5.4	-74.2	0.1	0.8	-2.1	-21.6	.	.
C(=N\NC1=Nc2cccc3cccc1c23)/c1ccccc1	26.3*	-75.5	0.8	-0.4	6.5	26.0	41.8*	57.7*
C[C@@H]1CN([C@H](C)CO)C(=O)Cc2cc(NS(=O)(=O)c3ccc(Cl)cc3)ccc2O[C@@H]1CN(C)C(=O)NC1CCCCC1	.	.	-0.5	.	.	.	.	.
CCCN(C)C[C@H]1Oc2cc(C3=CCCCC3)ccc2S(=O)(=O)N([C@H](C)CO)C[C@@H]1C	.	.	-0.9	.	.	.	.	.
OC[C@@H]1CN(Cc2ccccc2)C[C@H](n2cnc3c(NC4CC4)ncnc32)O1	.	-6.1	-0.1	0.0	-0.7	2.8	.	.
Nc1cc(=O)[nH]c(=O)n1Cc1ccccc1	-0.3	-8.8	0.4	0.0	0.0	1.4	.	.
COc1ccc(/C=c2\s/c(=C\C(=O)C(C)(C)C)[nH]c2=O)cc1O	2.0	8.2	-0.1	0.0	1.3	7.6	.	.
COc1ccc(S(=O)(=O)N(C)C[C@@H]2OCCCC[C@@H](C)Oc3ccc(NC(=O)CCC(F)(F)F)cc3C(=O)N([C@H](C)CO)C[C@H]2C)cc1	.	.	-0.6	.	.	.	.	.
CC(=O)NC1=NC(=O)/C(=C/c2cc(C)n(-c3ccc(NC(C)=O)cc3)c2C)S1	67.5*	.	0.0	-0.2	30.3	81.9*	101.5*	109.0*
COc1cccc(CCNc2ccc(N3C(=O)CC(C)C3=O)cc2[N+](=O)[O-])c1 (stereo unspecified)	0.8	1.4	-0.1	-0.1	1.4	2.1	.	.
O=C(C1=NN(c2ccccc2)C2C(=O)N(c3cccc(Cl)c3)C(=O)C12)c1ccccc1 (stereo unspecified)	33.4*	-30.9	0.0	-0.2	5.6	9.6	36.6*	51.3*
